Experimental data pooled from the literature.
Target: RAC-beta serine/threonine-protein kinase (AKT2, Homo sapiens, UniProt P31751)

read-out | action | technique | tested at | measurement | value | SMILES
enzyme activity | inhibitor |  | 1 µM | inhibition | 1% | C=CC(=O)N1CCC([C@@H]2CCNc3c(C(N)=O)c(-c4ccc(Oc5ccccc5)cc4)nn32)CC1
binding |  |  | 1 µM | remaining binding | 100% | CN1CCN(C(=O)c2ccc(NC(=O)Nc3ccc(N(C)c4ccnc(Nc5ccc(CS(C)(=O)=O)cc5)n4)cc3)cc2)CC1
cell-free assay |  |  | 1 µM | remaining signal | 100% | C#Cc1cnc(Nc2ccnc(CO)c2)nc1Nc1ccccc1S(C)(=O)=NC#N (stereo not shown)
binding |  | competition with immobilised ligand | 0.5 µM | remaining binding | 100% | CCCCC(=O)Nc1ccc(-c2ccc3ncn(CCC)c(=O)c3c2)cn1
binding |  |  | 0.1 µM | remaining binding | 100% | C1=C/COCc2cc(ccc2OCCN2CCCC2)Nc2nccc(n2)-c2cccc(c2)COC/1
cell-free assay |  | competition with immobilised ligand | 25 µM | remaining binding | 92% | N#Cc1ccc(NC(=O)Nc2ccccc2)cc1
enzyme activity | inhibitor |  | 1 µM | inhibition | 0% | CC#CC(=O)N1CCC[C@H]1c1nc(-c2ccc(C(=O)Nc3ccccn3)cc2)c2c(N)nccn12
enzyme activity | inhibitor |  | 15 nM | remaining activity | 93% | Cc1cc(-c2ccnc3[nH]cc(F)c23)cc(F)c1[C@@]1(O)[C@H](C)CN(C2CCS(=O)(=O)CC2)C[C@@H]1C
cell-free assay |  |  | 1 µM | remaining signal | 100% | C[C@H]1CC[C@H](n2c3cnccc3c3cnc(Nc4ccc5c(n4)CCN(C(=O)CO)C5)nc32)CC1
binding |  |  | 1 µM | remaining binding | 93% | COc1ccc2oc(-c3ccc4nc(N)oc4c3)c/c(=N\c3ccccc3NC(=O)CCN)c2c1
